Test results from publication PMC4479701 (mBio, 2015).
≈ marks a conversion by molar mass, not a printed value.

What was measured:
[1] = tested on: C. albicans, Candida parapsilosis, Paecilomyces variotii; test: MIC, poor activity; format: cell-based
Procedure, shortened: (§1)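 Inoculum prepared per CLSI M27-A3. Plates incubated at 37°C with 5% CO2 for 24 to 96 h. MIC was the lowest concentration inhibiting 50% of growth versus the drug-free control. Minimum fungicidal concentration was also measured: serial dilutions from wells were plated on YPD agar, and MFC was the lowest concentration yielding three or fewer colonies (99% of inoculum killed).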

Histoplasma capsulatum = format: cell-based
C. neoformans cells = test: In vitro killing assay; format: cell-based
Procedure, shortened: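 An overnight C. neoformans culture was washed in PBS and resuspended in HEPES-buffered YNB, pH 7.4. 2 × 10^4 cells were exposed to 1, 2 or 4 µg/ml test compound in 10 ml (0.4% DMSO final), at 37°C, 5% CO2, on a rotary shaker at 200 rpm. Aliquots taken at time points were diluted, plated on YPD, incubated 72 h at 30°C, and CFU counted.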

[2] = tested on: Bone marrow-derived macrophages; format: cell-based
[3] = tested on: GlcCer synthesis in C. albicans cells; test: GlcCer synthesis in C. albicans; format: cell-based; conditions: in vitro treatment; data not shown
Candida glabrata = test: In vitro susceptibility testing; format: cell-based; conditions: FTL strains (10)
Procedure, shortened: as §1

C. neoformans [4] = test: NBD C6-ceramide staining; format: cell-based; conditions: 4 µg/ml; microscopy and FACS
Procedure, shortened: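 C. neoformans cells, untreated or treated with 4 µg/ml test compound, were fixed in 4% paraformaldehyde in PBS and washed. They were stained with NBD C6-ceramide for 16 h at 4°C, then incubated with 1% BSA at 4°C for 1 h to strip excess dye.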

Candida albicans = test: In vitro susceptibility testing; format: cell-based
Procedure, shortened: as §1

[5] = tested on: GlcCer synthesis in J774.16 cells; test: Labeling of mammalian cells with [3H]palmitate, TLC of GlcCer; format: cell-based, murine; conditions: [3H]palmitate labeling, 6 h
Procedure, shortened: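 J774.16 macrophages (5 × 10^6 cells/ml) adhered for 14 h in six-well plates. They were exposed for 4 h to test compound at the concentrations used for the fungal labeling, then given 30 µCi/ml [3H]palmitic acid for a further 2 h.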

P. murina = test: Murine pneumocystosis, corticosteroid-immunosuppressed; format: in vivo, mouse (C3H/HeN)
Procedure, shortened: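 Corticosteroid-immunosuppressed mice were infected with P. murina by cohousing with seed mice for 2 weeks. […] Treatment lasted 13 days. Lung homogenate slides were stained with Diff-Quik for trophic forms and cresyl echt violet for asci.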

Coccidioides spp. = format: cell-based
C. neoformans [6] = test: Transmission electron microscopy, intracellular vesicles; format: cell-based; conditions: 4 µg/ml, 6 h
[7] = tested on: S. cerevisiae RYO0622 strain; test: IC100 prescreening; format: cell-based, Saccharomyces cerevisiae; conditions: solid SC medium, 2 days, 30°C
Procedure, shortened: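 S. cerevisiae RYO0622 cells (20 µl at OD600 10−4) spotted on solid SC medium alone, with DMSO, or with test compound at 67, 133, 266, 533 and 1,066 µg/ml in a 48-well plate. Incubation 2 days at 30°C in the dark. IC100 taken as the concentration giving 100% growth inhibition.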

Aspergillus fumigatus = test: In vitro susceptibility testing; format: cell-based
Procedure, shortened: as §1

Blastomyces dermatitis = test: In vitro susceptibility testing; format: cell-based; conditions: FTL strains (10)
Procedure, shortened: as §1

Candida parapsilosis = test: In vitro susceptibility testing; format: cell-based
Procedure, shortened: as §1

Cc1ccccc1C(=O)NN=Cc1ccc(O)c(Br)c1 [BHBM, N′-(3-bromo-4-hydroxybenzylidene)-2-methylbenzohydrazide]
MIC [1]: > 32 µg/mL | MIC range (Histoplasma capsulatum): 0.125−1 µg/ml | incubation required to kill about 50% of the cells (C. neoformans cells): at least 72 h | type of killing (C. neoformans cells; time-kill assay, 37°C, 5% CO2, pH 7.4): concentration-dependent killing | mammalian GlcCer level [2]: did not significantly affect | GlcCer synthesis [3]: inhibited GlcCer synthesis in a dose-dependent manner | MIC range (Candida glabrata): 0.125−2 µg/ml | NBD C6-ceramide staining (C. neoformans [4]): substantial accumulation | MIC range (Candida albicans; FTL strains (3)): >32 µg/mL | MIC range (Candida albicans; MDPL strains (5)): >32 µg/mL | synthesis of mammalian GlcCer or other sphingolipids [5]: no significant changes | number of asci or nuclei in lung homogenates (P. murina; 13 days of treatment, versus vehicle-treated negative control): No significant differences | survival (P. murina; BHBM 3.2 mg/kg/day i.p., 13 days, versus untreated): survived significantly longer | MIC range (Coccidioides spp.): 8 to 16 µg/mL | volume occupied by the intracellular vesicles (C. neoformans [6]; P <0.05): significant increase | numbers of vesicles per square micrometer of cell surface area (C. neoformans [6]; untreated 0.33 ± 0.36): 0.84 ± 0.58 | 100% inhibitory concentration (IC100) [7]: 133 µg/mL | MIC range (Aspergillus fumigatus; FTL strains (3)): >16 µg/mL | MIC range (Aspergillus fumigatus; MDPL strain (1)): 8 µg/mL (≈ 24 µM) | MIC range (Blastomyces dermatitis): 0.5−1 µg/ml | MIC range (Candida parapsilosis; MDPL strains (3)): >32 µg/mL | MIC range (Candida parapsilosis; QC FTL strains): >16 µg/mL
